Only some compounds are listed: those with a hit (about 0.72% of all), similar ones and a draw of the others.
mIAP block – mouse IAP inhibition; purified mouse IAP, CDP-Star luminescence, 30 min; inhibition, % at 10 µM; actives 0.2% (n = 330,000);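 active means inhibition of at least 40% at 10 µM in the primary screen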
hIAP block – human IAP inhibition; actives 0.12% (n = 330,000); inhibition, % at 10 µM; P09923; purified IAP, CDP-Star luminescence, 30 min; AID 2544;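 active means inhibition reaching a set limit with compound at 10 µM in the primary screen, cut at about 35% in these data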
Target sequence (P09923 whole entry, looked up): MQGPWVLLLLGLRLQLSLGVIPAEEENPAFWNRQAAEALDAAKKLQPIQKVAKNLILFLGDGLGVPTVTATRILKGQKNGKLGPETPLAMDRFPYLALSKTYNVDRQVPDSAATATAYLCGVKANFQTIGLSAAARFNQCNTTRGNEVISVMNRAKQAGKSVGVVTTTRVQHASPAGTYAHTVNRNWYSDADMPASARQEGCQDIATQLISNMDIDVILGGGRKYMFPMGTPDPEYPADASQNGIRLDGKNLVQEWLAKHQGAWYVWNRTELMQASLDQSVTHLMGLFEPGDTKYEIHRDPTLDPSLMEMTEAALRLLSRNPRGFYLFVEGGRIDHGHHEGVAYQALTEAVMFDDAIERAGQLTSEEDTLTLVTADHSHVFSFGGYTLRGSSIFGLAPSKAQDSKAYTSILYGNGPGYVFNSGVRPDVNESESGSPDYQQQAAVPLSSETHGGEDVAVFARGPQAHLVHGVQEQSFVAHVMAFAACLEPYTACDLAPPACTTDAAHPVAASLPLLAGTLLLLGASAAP
mIAP act – mouse IAP activation. activation factor at 10 µM. actives 0.24% (n = 330,000). muIAP, CDP-Star luminescence, 30 min; hits give high values; 1 = vehicle-only enzyme signal, 0 = enzyme-free wells. AID 2805;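 active means activation factor of at least 2 at 20 µM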
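also added = chemiluminescent substrate CDP-Star | test system = mouse IAP enzyme | signal = chemiluminescence readout | compound = DMSO-dissolved test compounds | incubation = 30 min at room temperature | benchmarks = DMSO wells, no-enzyme wells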
bIAP inh – intestinal alkaline phosphatase (bovine) inhibition. inhibition, % at 20 µM. purified bovine IAP, CDP-star luminescence, 30 min. 190,000 tested, under 10 active;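 active means over 50% inhibition of intestinal alkaline phosphatase at 20 µM in the single-dose screen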
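System: Purified bovine intestinal alkaline phosphatase (IAP) enzyme | Input: IAP diluted 1/65,000,000 in the well | Also added: CDP-star chemiluminescent phosphatase substrate, 30 µM final | Dosing: 20 µM single dose | Times: Enzyme reaction for 30 min at room temperature | Detection: Luminescence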
bIAP activator – increases bovine intestinal alkaline phosphatase activity. purified bovine IAP, CDP-star luminescence, 30 min; hits give high values; fold of DMSO-control signal, blank-subtracted. activation factor at 20 µM. actives 0.17% (n = 200,000);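 active means activation factor of 2 or more at 20 µM, a signal rise over negative controls twice the positive control's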
hIAP activ – human IAP activation. P09923. actives 0.16% (n = 330,000). activation factor at 10 µM. purified human IAP, CDP-Star luminescence, 30 min; hits give high values; 1 = vehicle-only enzyme, 0 = enzyme-free background;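 active means activation factor of the enzyme at least 2-fold when tested at 20 µM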
hIAP act confirm – human IAP activation confirmation; shares compounds with hIAP activ; purified IAP, CDP-Star luminescence, 30 min; hits give low values; activation (%Activity, negative = activation), % at 8.3 µM; actives 10% (n = 880); AID 434926;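 active means at least twofold enzyme activation in any of six single-dose repeats, which the averaged readout prints as negative percent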
Hits are given with their value; - = inactive; . = no result given.

SMILES	mIAP block	hIAP block	mIAP act	bIAP inh	bIAP activator	hIAP activ	hIAP act confirm
O=C(N/N=C/C1CC2C=CC1C2)c1ccccc1O (stereo not drawn)	-	-	-	.	.	-	.
O=c1[nH]n2c(=O)c3c([nH]c2c1N=Nc1cccc(Cl)c1)CCC3	.	.	.	-	-	.	.
C[C@H](NC(=O)C1CC(=O)N(c2ccc3c(c2)OCCO3)C1)C(=O)N1CCCCC1 (stereo partly drawn)	-	-	-	.	.	-	.
CSCCC(NS(=O)(=O)c1ccccc1F)C(=O)N1CCCCCC1 (stereo not drawn)	-	-	-	.	.	-	.
CCn1c(C)nc2cc(C(=O)NNC(=S)Nc3ccc(Cl)cc3Cl)ccc21	-	-	-	-	-	2.1	-
Cc1cc(C)nc(Nc2n[nH]c(COc3ccc4ccccc4c3)n2)n1	-	-	-	-	-	2	-
O=C(Nc1cccc(NC(=O)c2ccc(Cl)cc2Cl)c1)c1cccnc1	-	-	-	.	.	-	.
Cc1cc(NS(=O)(=O)c2ccc(NC(=O)C(C(C)C)N3C(=O)c4ccccc4C3=O)cc2)nc(C)n1 (stereo not drawn)	-	38.8	-	-	-	-	-
Cc1ccc(-n2ncc3c(NCc4ccco4)ncnc32)c(C)c1	-	-	-	-	-	-	.
OC(c1nc2ccccc2[nH]1)C(O)c1nc2ccccc2[nH]1 (stereo not drawn)	-	-	-	.	.	2.5	-
O=C1C2C3C=CC(C3)C2C(=O)N1c1n[nH]c(-c2cccnc2)n1 (stereo not drawn)	-	66	-	-	-	-	-82
COc1ccc(C)cc1N(CC(=O)N/N=C/c1ccccc1C(=O)O)S(=O)(=O)c1ccccc1	-	-	-	-	-	-	.
CC1CN(Cc2ccccc2)c2nc3c(c(=O)n(CC(N)=O)c(=O)n3C)n2C1 (stereo not drawn)	-	38.8	-	.	.	-	-
CCC(=O)OCCNc1cc(SCCC(=O)OC)c2nonc2c1[N+](=O)[O-]	-	-	-	-	-	-	.
COc1ccc(CN(C(=O)CN2C(=O)c3ccccc3S2(=O)=O)C(C(=O)NCC2CCCO2)c2ccco2)cc1 (stereo not drawn)	-	-	-	.	.	-	.
COC(=O)N/N=C/c1ccc([N+](=O)[O-])o1	-	-	-	-	-	-	.
O=C1/C(=C/c2ccc(O)c([N+](=O)[O-])c2)SC(=S)N1Cc1ccccc1	-	-	-	-	-	-	.
O=C(CCN1CCN(Cc2ccccc2)CC1)NNC(=O)Nc1cccc(C(F)(F)F)c1	-	-	-	.	.	2	-
CC(C)(C)c1ccc(C(=O)Nc2ccc(CN3CCS(=O)(=O)CC3)cc2)cc1	-	39	-	.	.	-	-
Cc1nn(CC(=O)O)c(C)c1NC(=O)c1cccs1	-	42	-	.	.	-	-
CN1CCN(C(=O)c2ccc3c(c2)OCCO3)CC1	-	37	-	-	-	-	-
O=C(NN1C(=O)/C(=C/c2ccc(O)cc2)SC1=S)c1cccc(O)c1	-	37	-	.	.	-	-
COc1cc(/C=C2\SC(=S)N(N(C)c3ccccc3)C2=O)ccc1O	-	41	-	.	.	-	-
CN1/C(=C/c2cccc[n+]2CCO)Sc2ccccc21	-	37	-	.	.	-	-
C/C(N)=C(/C#N)C(=O)CSc1nc2scc(-c3ccc(F)cc3)c2c(=O)n1C	-	-	-	-	-	-	.
SMILES	mIAP block	hIAP block	mIAP act	bIAP inh	bIAP activator	hIAP activ	hIAP act confirm
CCOC(=O)c1ccc(NC(=S)NCCc2ccccc2)cc1	-	-	-	-	-	-	.
Cc1cc2oc(=O)cc(-c3ccccc3)c2c(C)c1-c1ccc(C#N)cc1	-	.	-	.	.	.	.
O=C(O)c1ccc(N=Nc2c(O)[nH]c3ccc(Br)cc23)cc1	-	-	-	.	.	-	.
Cc1ccc(Cl)cc1N1CCN(S(=O)(=O)c2ccc3c(c2)CC(=O)N3C)CC1	-	-	-	.	.	-	.
COc1cccc(CN(C)C(=O)CCNC(=O)c2ccc(Br)cc2)c1	-	-	-	.	.	-	.
O=C(NNC(=O)c1ccccc1Br)c1ccc2nc[nH]c2c1	-	-	-	.	.	2	-
NC(=O)CC(NC(=O)c1ccc(Cl)cc1)C(=O)NCCc1ccc(S(N)(=O)=O)cc1 (stereo not drawn)	-	-	-	.	.	-	.
CS(=O)(=O)Nc1nc2n(n1)C(c1ccccc1)CC(c1ccccc1)N2 (stereo not drawn)	-	-	-	.	.	-	.
CCC(C)Sc1ccc([C@@H]2[C@H]3C(=O)N(CC)C(=O)[C@H]3[C@]3(C(=O)OC)CCCCN23)cc1 (stereo partly drawn)	-	-	-	.	.	-	.
